Measured values as given in ChEMBL document CHEMBL1125797, “Synthesis, characterization and myocardial uptake of cationic bis(arene)technetium(I) complexes” (J Med Chem, 1991).

Key:
Conditions in all cases: in vivo
[1] = tested on: Rattus norvegicus; test: Biodistribution of compound in rat kidney after 5 min of administration; format: ADME, organism-based
Summary of the method: (§1)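 Female Sprague-Dawley rats (150–200 g) received the 99mTc complex in normal saline (~12.5 μCi/mL) via a lateral tail vein at ~25 μCi/kg. They were killed by cervical dislocation 5 min after injection. Tissues were washed with saline, blotted, weighed and γ-counted, and the read-out was percent injected dose per g tissue.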

[2] = tested on: Rattus norvegicus; test: Biodistribution of compound in rat liver after 5 min of administration; format: ADME, organism-based; summary of the method: as §1
[3] = tested on: Rattus norvegicus; test: Biodistribution of compound in rat heart after 5 min of administration; format: ADME, organism-based; summary of the method: as §1
[4] = tested on: Rattus norvegicus; test: Biodistribution of compound in rat blood after 5 min of administration; format: ADME, organism-based; summary of the method: as §1
[5] = tested on: Rattus norvegicus; test: Biodistribution of compound in rat muscle after 5 min of administration; format: ADME, organism-based, Muscle tissue
Summary of the method: as §1, with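 “the” for “the 99mTc”, “through” for “via”, “Rats” for “They”, “γ-counted to give” for “γ-counted, and the read-out was”, “dose/g” for “dose per g”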

[6] = tested on: Rattus norvegicus; test: Biodistribution of compound in rat lung after 5 min of administration; format: ADME, organism-based
Summary of the method: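 Rats received the 99mTc complex in normal saline (~12.5 μCi/mL) by lateral tail vein injection at ~25 μCi/kg and were killed by cervical dislocation at the stated time. Tissues were washed with saline, blotted, weighed and γ-counted to give percent injected dose/g. Time-course values are averages of male and female rats.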

Dose/g [1]: 3.4%
Dose/g [2]: 2.6%
Dose/g [3]: 0.22%
Dose/g [4]: 0.2%
Dose/g [5]: 0.069%
Dose/g [6]: 0.51%
Substance: BIS(TOLUENE)TECHNETIUM
